Measured values pooled from the literature.
Compare with care: the assays were run in different laboratories.
Target: Serine/threonine-protein kinase pim-2 (PIM2, Homo sapiens, UniProt Q9P1W9)

SMILES	effect on	action	method	tested at	quantity	value
COc1ccc2c(c1)O[C@@H](c1ccc(OC)c(OC)c1)C[C@H]2NC(=O)C1(c2ccc3c(c2)OC(F)(F)O3)CC1	cell-free assay		competition with immobilised ligand	1 µM	remaining binding	100%
Cn1c(=O)n(-c2ccc(C(C)(C)C#N)cc2)c2c3cc(-c4cnc5ccccc5c4)ccc3ncc21	enzyme activity	inhibitor		10 µM	remaining activity	94%
CC(C)(C)c1nc2c(s1)c1nc(N)ncc1c1ccc(NS(=O)(=O)c3c(F)cccc3F)c(F)c12	enzyme activity	inhibitor	radiometric	1 µM	remaining activity	81%
N#CCCc1ccc2c(c1)-c1[nH]c3ccc([N+](=O)[O-])cc3c1CC(=O)N2	cell-free assay			0.5 µM	remaining signal	104%
CC(C)(O)[C@H]1CC[C@H](Nc2ccc3ncc(-c4cccc(C(F)(F)F)c4)n3n2)CC1	enzyme activity	inhibitor		1 µM	remaining activity	29.8%
CC/C(=N\NC(=O)NCc1cccc(O)c1)c1ccc(O)c(C)c1O	enzyme activity	inhibitor		0.1 µM	inhibition	-5%
O=c1nc(-c2ccccn2)sc2ccccc12	binding		competition with immobilised ligand	1 µM	remaining binding	97%
CCOc1cc(-c2nncn2C)ccc1Nc1ncc2cc(C)nc(NCC(C)(C)C)c2n1	enzyme activity	inhibitor	FRET	1 µM	inhibition	< 15%
Oc1cccc(-c2nc(N3CCOCC3)c3oc4ncccc4c3n2)c1	enzyme activity	inhibitor		10 µM	remaining activity	90%
O=C(CSc1nc2nccnc2c(=O)n1CCc1ccccc1)Nc1nccs1	enzyme activity	inhibitor		10 µM	inhibition	-5%
CCN(CC)c1ccc(C2=NNC(=O)CC2C)cc1[N+](=O)[O-] (stereo not shown)	enzyme activity	inhibitor		10 µM	remaining activity	108%
COc1cc(/C=C/C(=O)CC(=O)/C=C/c2ccc(O)c(OC)c2)ccc1O	enzyme activity	inhibitor		1 µM	activity vs control	74%
O=C1NC(=O)c2cc(Nc3ccc(F)cc3)c(Nc3ccc(F)cc3)cc21	cell-free assay			0.5 µM	remaining signal	98.6%
FC(F)(F)Oc1cccc(-c2cnc3ccc(-c4ccncc4)nn23)c1	enzyme activity	inhibitor	radiometric	5 µM	activity vs control	83%
Cc1ccc(C(=O)NCc2ccsc2)cc1C#Cc1cn(C(C)C)c2ncnc(N)c12	enzyme activity	inhibitor		1 µM	activity vs control	92%
O=C1Nc2ccc(Cl)cc2C1=Cc1cc(Cl)c(O)c(Cl)c1	cell-free assay			0.5 µM	remaining signal	48.6%

SMILES	effect on	action	method	tested at	quantity	value
Cc1cnc(NC2CCOCC2)nc1-n1cnc(C(=O)NC(CN)c2cc(F)cc(Cl)c2)c1 (stereo not shown)	enzyme activity	inhibitor	radiometric	1 µM	remaining activity	100%
CO[C@@H](C)c1c(Nc2ccc([C@H](N(C)C(=O)C3CCS(=O)(=O)CC3)C(F)(F)F)cc2)cnc2cc(Cl)nn12	cell-free assay		competition with immobilised ligand	1 µM	remaining binding	100%
CNC(=O)c1cc(Oc2ccc(NC(=O)Nc3ccc(Cl)c(C(F)(F)F)c3)cc2)ccn1	enzyme activity	inhibitor		10 µM	inhibition	9%
Nc1nc(Nc2ccccc2)sc1C(=O)c1c(F)cccc1F	enzyme activity	inhibitor		10 µM	remaining activity	91%
CN1CC(Oc2cnc(C#N)cc2-c2ccn3nc(NC(=O)C4CC4)cc3c2)C1	enzyme activity	inhibitor		1 µM	inhibition	4%
N#Cc1ccc(Nc2ccc3[nH]c(=O)[nH]c3c2)c(Cl)c1	cell-free assay		competition with immobilised ligand	1 µM	remaining binding	83%
COc1cc(Nc2c(C#N)cnc3cc(OCCCN4CCN(C)CC4)c(OC)cc23)c(Cl)cc1Cl	cell-free assay			0.5 µM	remaining signal	111%
Cc1nccc(COC(=O)N2C[C@@H]3[C@@H](CNC(=O)c4ccc5[nH]nnc5c4)[C@@H]3C2)n1	cell-free assay		competition with immobilised ligand	1 µM	remaining binding	0%
COc1cc(Nc2cnc(C#N)c(O[C@H](C)CN(C)C)n2)ncc1-c1cnn(C)c1	enzyme activity	inhibitor	radiometric	10 µM	remaining activity	77%
Cn1nc(C(F)(F)F)cc1-c1cnc(N2CCc3cc(S(=O)(=O)Nc4c(F)cc(Cl)cc4F)cc(N4CCCC4=O)c32)nc1	cell-free assay		competition with immobilised ligand	1 µM	remaining binding	100%
C=CC(=O)Nc1cc(Nc2nccc(Nc3cc(Cl)c(F)cc3C(C)(C)O)n2)c(OC)cc1N1CC[C@@H](N(C)C)C1	enzyme activity	inhibitor		1 µM	inhibition	16%
CC(=O)N1CCC(c2ccc(C(=O)NC(=N)N)cc2C(F)(F)F)CC1	cell-free assay		competition with immobilised ligand	1 µM	remaining binding	100%
Cc1sc(C(=O)NC2COC2)cc1-n1cc(NC(=O)Nc2c(F)cccc2Cl)cn1	enzyme activity	inhibitor		10 µM	remaining activity	96.5%
O=C1CCc2cc(Nc3cc(OC4CCOCC4)c([N+](=O)[O-])cc3Cl)ccc2N1	cell-free assay		competition with immobilised ligand	1 µM	remaining binding	84%
COc1cc2ncnc(Nc3ccc(Oc4ccccc4)c(C)c3C)c2cc1OC	enzyme activity	inhibitor		1 µM	inhibition	-2%
